From ChEMBL document CHEMBL3739273, “Synthesis, biological activity evaluation and molecular docking studies of novel coumarin substituted thiazolyl-3-aryl-pyrazole-4-carbaldehydes” (Bioorg Med Chem Lett, 2015)
Converted amounts (≈) assume the structure as drawn. The source made the active and inactive calls. The rule behind the calls is not given here.

What was measured:
[1] = Anticancer activity against human DU145 cells assessed as cell viability after 48 hrs by MTT assay; format: functional, cell-based; conditions: DU-145, 48 h
Summary of the method: (§1)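 MTT cytotoxicity assay in human DU-145 prostate, MCF-7 breast and HeLa cervical cancer cell lines. Doxorubicin was the reference drug.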

MCF7 = experiment: Anticancer activity against human MCF7 cells assessed as cell viability after 48 hrs by MTT assay; format: functional, cell-based; conditions: MCF7, 48 h; summary of the method: as §1
HeLa = experiment: Anticancer activity against human HeLa cells assessed as cell viability after 48 hrs by MTT assay; format: functional, cell-based; summary of the method: as §1
Bacillus cereus [2] = experiment: Antibacterial activity against Bacillus cereus ATCC 14579 assessed as growth inhibition at 100 ug/ml after 24 hrs by agar well diffusion method; format: functional
Summary of the method: (§2)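 Agar well diffusion. Compounds were tested at 10, 20, 100, 200 and 300 µg/mL, and the zone of inhibition was measured in mm. Gentamycin sulfate was the reference drug.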

Bacillus spizizenii [3] = experiment: Antibacterial activity against Bacillus subtilis ATCC 6633 assessed as growth inhibition at 100 ug/ml after 24 hrs by agar well diffusion method; format: functional, organism-based; summary of the method: as §2
Proteus vulgaris [4] = experiment: Antibacterial activity against Proteus vulgaris ATCC 13315 assessed as growth inhibition at 100 ug/ml after 24 hrs by agar well diffusion method; format: functional; summary of the method: as §2
Staphylococcus aureus [5] = experiment: Antibacterial activity against methicillin-resistant Staphylococcus aureus NCTC 13616 assessed as growth inhibition at 100 ug/ml after 24 hrs by agar well diffusion method; format: functional, organism-based
Summary of the method: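 Agar well diffusion assay with compounds applied to wells at several concentrations, including the 100 level reported here. The zone of inhibition was measured in mm. Gentamycin sulfate was the standard drug.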

Klebsiella pneumoniae [6] = experiment: Antibacterial activity against Klebsiella pneumoniae ATCC 43816 assessed as growth inhibition at 100 ug/ml after 24 hrs by agar well diffusion method; format: functional; summary of the method: as §2
Escherichia coli [7] = experiment: Antibacterial activity against Escherichia coli ATCC 8739 assessed as growth inhibition at 100 ug/ml after 24 hrs by agar well diffusion method; format: functional; summary of the method: as §2
Escherichia coli [8] = experiment: Antibacterial activity against Escherichia coli ATCC 8739 after 24 hrs by microtiter plate method; format: functional; conditions: ATCC 8739, 24 h
Summary of the method: (§3)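 Test concentrations reported in µg/mL. Gentamycin sulfate and ampicillin were the reference drugs.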

Klebsiella pneumoniae [9] = experiment: Antibacterial activity against Klebsiella pneumoniae ATCC 43816 after 24 hrs by microtiter plate method; format: functional; conditions: ATCC 43816, 24 h; summary of the method: as §3
Proteus vulgaris [10] = experiment: Antibacterial activity against Proteus vulgaris ATCC 13315 after 24 hrs by microtiter plate method; format: functional; conditions: ATCC 13315, 24 h; summary of the method: as §3
Staphylococcus aureus [11] = experiment: Antibacterial activity against methicillin-resistant Staphylococcus aureus NCTC 13616 after 24 hrs by microtiter plate method; format: functional; conditions: NCTC 13616, 24 h
Bacillus spizizenii [12] = experiment: Antibacterial activity against Bacillus subtilis ATCC 6633 after 24 hrs by microtiter plate method; format: functional; conditions: ATCC 6633, 24 h; summary of the method: as §3
Bacillus cereus [13] = experiment: Antibacterial activity against Bacillus cereus ATCC 14579 after 24 hrs by microtiter plate method; format: functional; conditions: ATCC 14579, 24 h; summary of the method: as §3
Escherichia coli [14] = experiment: Bactericidal activity against Escherichia coli ATCC 8739 after 24 hrs; format: functional; conditions: ATCC 8739, 24 h, read-out: MBC99.9
Summary of the method: (§4)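 MBC determined by a standard MBC protocol alongside the MIC, with values in µg/mL. Gentamycin sulfate and ampicillin were the references.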

Klebsiella pneumoniae [15] = experiment: Bactericidal activity against Klebsiella pneumoniae ATCC 43816 after 24 hrs; format: functional; conditions: ATCC 43816, 24 h, read-out: MBC99.9; summary of the method: as §4
Proteus vulgaris [16] = experiment: Bactericidal activity against Proteus vulgaris ATCC 13315 after 24 hrs; format: functional; conditions: ATCC 13315, 24 h, read-out: MBC99.9; summary of the method: as §4
Staphylococcus aureus [17] = experiment: Bactericidal activity against methicillin-resistant Staphylococcus aureus NCTC 13616 after 24 hrs; format: functional; conditions: NCTC 13616, 24 h, read-out: MBC99.9
Summary of the method: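 MBC determined by a standard MBC protocol run alongside the MIC determination. Gentamycin sulfate and ampicillin served as reference drugs.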

Bacillus spizizenii [18] = experiment: Bactericidal activity against Bacillus subtilis ATCC 6633 after 24 hrs; format: functional; conditions: ATCC 6633, 24 h, read-out: MBC99.9; summary of the method: as §4
Bacillus cereus [19] = experiment: Bactericidal activity against Bacillus cereus ATCC 14579 after 24 hrs; format: functional; conditions: ATCC 14579, 24 h, read-out: MBC99.9; summary of the method: as §4
[20] = n-Octanol-phosphate buffer partition coefficient, log P of the compound at pH 7.4 after 30 mins by shake flask method; format: physicochemical
Summary of the method: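 Shake-flask partition between n-octanol and 50 mM phosphate buffer, pH 7.4. P calculated and expressed as logP.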

Cytochrome P450 2A6 = target: T1, Cytochrome P450 2A6 (Homo sapiens, UniProt P11509); experiment: Inhibition of human microsomal CYP2A6; format: ADME
T1 sequence (P11509 whole entry): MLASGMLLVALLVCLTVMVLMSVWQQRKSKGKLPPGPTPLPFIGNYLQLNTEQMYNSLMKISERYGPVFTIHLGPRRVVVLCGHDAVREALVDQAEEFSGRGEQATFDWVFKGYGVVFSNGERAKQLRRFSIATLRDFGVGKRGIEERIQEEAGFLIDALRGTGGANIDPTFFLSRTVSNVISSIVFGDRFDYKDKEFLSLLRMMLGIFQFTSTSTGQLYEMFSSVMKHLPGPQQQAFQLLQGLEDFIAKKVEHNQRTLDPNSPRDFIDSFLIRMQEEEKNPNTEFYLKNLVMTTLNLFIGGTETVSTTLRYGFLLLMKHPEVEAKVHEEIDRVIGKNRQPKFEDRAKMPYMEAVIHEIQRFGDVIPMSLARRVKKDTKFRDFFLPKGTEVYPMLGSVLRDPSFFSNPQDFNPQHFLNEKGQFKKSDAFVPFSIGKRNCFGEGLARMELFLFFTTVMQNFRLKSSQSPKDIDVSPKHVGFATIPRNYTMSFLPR

With `O=Cc1cn(-c2nc(-c3cc4cc(Br)cc(Br)c4oc3=O)cs2)nc1-c1ccccc1` the IC50 [1] was 28 µM, the IC50 (MCF7) was 22.2 µM and the IC50 (HeLa) was 13.7 µM. The “growth inhibition (GI)” value (Bacillus cereus [2]) was “Active”, the “growth inhibition (GI)” value (Bacillus spizizenii [3]) was “Active” and the “growth inhibition (GI)” value (Proteus vulgaris [4]) was “Active”. For the same compound, the “growth inhibition (GI)” value (Staphylococcus aureus [5]) was “Active”, the “growth inhibition (GI)” value (Klebsiella pneumoniae [6]) was “Active” and the “growth inhibition (GI)” value (Escherichia coli [7]) was “Active”. It also gave an MIC (Escherichia coli [8]) of 116 µg/mL (≈ 207 µM), an MIC (Klebsiella pneumoniae [9]) of 119 µg/mL (≈ 214 µM) and an MIC (Proteus vulgaris [10]) of 120 µg/mL (≈ 215 µM). It also gave an MIC (Staphylococcus aureus [11]) of 117 µg/mL (≈ 210 µM), an MIC (Bacillus spizizenii [12]) of 118 µg/mL (≈ 212 µM) and an MIC (Bacillus cereus [13]) of 119 µg/mL (≈ 214 µM). The MBC (Escherichia coli [14]) was 170 µg/mL (≈ 305 µM), the MBC (Klebsiella pneumoniae [15]) was 240 µg/mL (≈ 431 µM) and the MBC (Proteus vulgaris [16]) was 240 µg/mL (≈ 431 µM). The MBC (Staphylococcus aureus [17]) was 175 µg/mL (≈ 314 µM), the MBC (Bacillus spizizenii [18]) was 240 µg/mL (≈ 431 µM) and the MBC (Bacillus cereus [19]) was 240 µg/mL (≈ 431 µM). The logD at 0.5 h [20] was 3.11 and the Ki (Cytochrome P450 2A6) was 0.00341 µM.
`O=Cc1cn(-c2nc(-c3cc4cc(Cl)cc(Cl)c4oc3=O)cs2)nc1-c1ccccc1` showed an IC50 [1] of 41.1 µM, an IC50 (MCF7) of 76.3 µM and an IC50 (HeLa) of 13.8 µM. For the same compound, the “growth inhibition (GI)” value (Bacillus cereus [2]) was “Active”, the “growth inhibition (GI)” value (Bacillus spizizenii [3]) was “Active” and the “growth inhibition (GI)” value (Proteus vulgaris [4]) was “Active”. The “growth inhibition (GI)” value (Staphylococcus aureus [5]) was “Active”, the “growth inhibition (GI)” value (Klebsiella pneumoniae [6]) was “Active” and the “growth inhibition (GI)” value (Escherichia coli [7]) was “Active”. For the same compound, the MIC (Escherichia coli [8]) was 120 µg/mL (≈ 255 µM), the MIC (Klebsiella pneumoniae [9]) was 118 µg/mL (≈ 252 µM) and the MIC (Proteus vulgaris [10]) was 132 µg/mL (≈ 281 µM). It also gave an MIC (Staphylococcus aureus [11]) of 115 µg/mL (≈ 246 µM), an MIC (Bacillus spizizenii [12]) of 123 µg/mL (≈ 263 µM) and an MIC (Bacillus cereus [13]) of 117 µg/mL (≈ 250 µM). The MBC (Escherichia coli [14]) was 240 µg/mL (≈ 512 µM), the MBC (Klebsiella pneumoniae [15]) was 175 µg/mL (≈ 374 µM) and the MBC (Proteus vulgaris [16]) was 260 µg/mL (≈ 555 µM). The MBC (Staphylococcus aureus [17]) was 175 µg/mL (≈ 374 µM), the MBC (Bacillus spizizenii [18]) was 250 µg/mL (≈ 534 µM) and the MBC (Bacillus cereus [19]) was 175 µg/mL (≈ 374 µM). The Ki (Cytochrome P450 2A6) was 0.00307 µM.
In the case of `Cc1ccc(-c2nn(-c3nc(-c4cc5ccccc5oc4=O)cs3)cc2C=O)cc1`, the IC50 [1] is reported as 50.2 µM, the IC50 (MCF7) is reported as 69.5 µM and the IC50 (HeLa) is reported as 37.4 µM. For the same compound, the “growth inhibition (GI)” value (Staphylococcus aureus [5]) was “inactive”, the MIC (Escherichia coli [8]) was 132 µg/mL (≈ 320 µM) and the MIC (Klebsiella pneumoniae [9]) was 150 µg/mL (≈ 363 µM). For the same compound, the MIC (Proteus vulgaris [10]) was 150 µg/mL (≈ 363 µM), the MIC (Staphylococcus aureus [11]) was 150 µg/mL (≈ 363 µM) and the MIC (Bacillus spizizenii [12]) was 150 µg/mL (≈ 363 µM). The MIC (Bacillus cereus [13]) was 135 µg/mL (≈ 327 µM), the MBC (Escherichia coli [14]) was 260 µg/mL (≈ 629 µM) and the MBC (Klebsiella pneumoniae [15]) was 300 µg/mL (≈ 726 µM). The MBC (Proteus vulgaris [16]) was 300 µg/mL (≈ 726 µM), the MBC (Staphylococcus aureus [17]) was 300 µg/mL (≈ 726 µM) and the MBC (Bacillus spizizenii [18]) was 300 µg/mL (≈ 726 µM). The MBC (Bacillus cereus [19]) was 270 µg/mL (≈ 653 µM) and the Ki (Cytochrome P450 2A6) was 0.011 µM.
